In data set [1] the test system is Rattus norvegicus. In words: Toxicity in Wistar Han IGS rat at 10 mg/kg, po qd administered for 14 days. Format: organism-based. Particulars: in vivo, 336 h. The essentials: (§1)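 Wistar Han rats, daily oral dosing for 14 days (5/sex/dose) or 1 month (10/sex/dose); microscopic findings reported as incidence by sex, plus organ weights.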
In data set [2] the test system is Canis familiaris. The experiment in a line: Toxicity in telemetered beagle dog assessed as multiple bouts of emesis at 75 mg/kg administered via oral gavage measured within 4 hrs of dosing. Format: organism-based, Canis lupus familiaris. As to conditions: in vivo.
Data set [3] relates to Canis familiaris. In words: Toxicity in telemetered beagle dog assessed as increase in diastolic pressure at 75 mg/kg administered via oral gavage measured over 24 hrs. Format: organism-based, Canis lupus familiaris. Particulars: in vivo.
Data set [4] deals with Canis familiaris. The experiment in a line: Unbound Cmax in beagle dog […] at 300 mg/kg, po qd administered for 14 days. The class given is ADME, organism-based, Canis lupus familiaris. Particulars: in vivo, 336 h. The essentials:
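Exploratory 14-day dog toxicity study with daily oral dosing. Toxicokinetic exposure is reported as the mean with male and female systemic values combined.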

Data set [5] has as its system Canis familiaris. The experiment in a line: Toxicity in telemetered beagle dog assessed as foamy white salivation at 75 mg/kg administered via oral gavage measured within 4 hrs of dosing. The class given is organism-based, Canis lupus familiaris. As to conditions: in vivo.
Data set [6] concerns Rattus norvegicus. The experiment in a line: In vivo inhibition of DGAT2 in Wistar Han IGS rat assessed as coverage of in vitro IC50 for rat DGAT2 at 30 mg/kg, po qd administered for 1 month. The class given is functional. The arrangement: scale not given: the % may be the effect or the level left. The essentials: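 Wistar Han rats, once-daily oral dosing for 14 days (exploratory, 5/sex/dose) or 1 month (10/sex/dose); toxicokinetics in 3–4/sex/dose with sexes combined; coverage is the average % above rat DGAT2 IC50 at steady state over the 24 h dosing interval.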

The test system of data set [7] is Canis familiaris. In words: Toxicity in telemetered beagle dog assessed as increase in systolic blood pressure at 20 mg/kg, iv administered as single bolus dose over 2 mins. Particulars: in vivo. Format: organism-based, Canis lupus familiaris.
The subject of data set [8] is Canis familiaris. In words: Toxicity in beagle dog at 75 mg/kg, po qd administered for 14 days. The class given is organism-based, Canis lupus familiaris. Particulars: in vivo, 336 h.
The subject of data set [9] is Canis familiaris. In words: Toxicity in telemetered beagle dog assessed as change in left ventricular parameters and activity level at 5 mg/kg administered via oral gavage measured over 24 hrs. Format: organism-based, Canis lupus familiaris. Particulars: in vivo.
The test system of data set [10] is Rattus norvegicus. In words: Toxicity in Wistar Han IGS rat assessed as gastric smooth muscle degeneration at 500 mg/kg, po qd administered for 14 days. Format: organism-based. Particulars: in vivo, 336 h. The essentials: as §1
Data set [11] has as its system Canis familiaris. In words: Toxicity in beagle dog assessed as increase in heart rate at 50 to 150 mg/kg, po qd administered for 1 month. Particulars: in vivo. Format: organism-based, Canis lupus familiaris.
Data set [12] relates to Rattus norvegicus. The experiment in a line: Unbound Cmax in Wistar Han IGS rat at 300 mg/kg, po qd administered for 1 month. The class given is ADME, organism-based. As to conditions: in vivo. The essentials: (§2)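 Wistar Han rats were dosed orally once daily for 14 days (exploratory, 5/sex/dose) or 1 month (toxicity, 10/sex/dose). Toxicokinetic satellite animals (3–4/sex/dose) were used, and steady-state systemic exposure is given as the mean of male and female values combined.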

Data set [13] has as its system Rattus norvegicus. In words: Unbound AUC in Wistar Han IGS rat at 300 mg/kg, po qd administered for 1 month. Format: ADME, organism-based. As to conditions: in vivo. The essentials:
as §2

For data set [14], the system named is Rattus norvegicus. The experiment in a line: Unbound Cmax in Wistar Han IGS rat at 30 mg/kg, po qd administered for 1 month. Format: ADME, organism-based. As to conditions: in vivo. The essentials:
as §2

Data set [15] addresses T1, Diacylglycerol O-acyltransferase 2 (Homo sapiens, UniProt Q96PD7).
T1 sequence (Q96PD7 whole entry): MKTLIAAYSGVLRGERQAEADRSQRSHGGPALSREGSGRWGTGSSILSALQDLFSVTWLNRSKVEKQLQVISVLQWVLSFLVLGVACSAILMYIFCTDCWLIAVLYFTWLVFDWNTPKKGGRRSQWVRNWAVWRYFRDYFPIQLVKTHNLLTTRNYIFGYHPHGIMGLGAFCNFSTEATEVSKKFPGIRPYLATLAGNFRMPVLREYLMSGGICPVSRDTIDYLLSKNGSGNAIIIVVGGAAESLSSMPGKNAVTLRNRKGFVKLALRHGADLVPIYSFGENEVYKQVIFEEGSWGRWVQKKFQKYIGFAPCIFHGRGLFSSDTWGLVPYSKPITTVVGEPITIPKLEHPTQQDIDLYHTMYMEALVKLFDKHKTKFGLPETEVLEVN
In words: Inhibition of human DGAT2. The essentials: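 IC50 against human DGAT2 in an enzymatic assay, reported as the geometric mean of at least three replicates with SEM.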

Data set [16] in a line: Ratio of Cmax in beagle dog at 3 mg/kg, po qd administered for 1 month to IC50 for in vitro inhibition of dog DGAT2. As to conditions: in vivo. Format: organism-based, Canis lupus familiaris. The essentials:
(§3)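 One-month toxicity study in Beagle dogs with N = 2/sex/dose. Plasma exposure at each dose level was referenced to the dog DGAT2 enzymatic IC50, reported as the geometric mean of at least three replicates.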

Data set [17] in a line: Apparent permeability of the compound at pH 7.4. The class given is ADME. Particulars: not told.
Data set [18] relates to Canis familiaris. The experiment in a line: Toxicity in telemetered beagle dog assessed as increase in diastolic pressure at 5 mg/kg administered via oral gavage measured during 4 hrs of post dosing. The class given is organism-based, Canis lupus familiaris. Particulars: in vivo.
The nature of data set [19]: Apparent intrinsic clearance in dog hepatocytes assessed per million cells. Format: ADME, cell-based, Canis lupus familiaris, Hepatocyte.
Data set [20] is described as follows: Fraction unbound in rat plasma. The class given is ADME, cell-free.
Data set [21] in a line: Drug metabolism in human liver microsomes assessed as fraction of UGT-mediated glucuronidation preincubated for 5 mins followed by addition of NADPH regenerating system and measured after 2.5 to 60 mins. Format: ADME. The essentials:
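Fractions of metabolism attributed to CYP oxidation and UGT glucuronidation were derived from human liver microsomal incubations. For the glucuronidation arm, microsomes were supplemented with the UGT cofactor UDP-glucuronic acid.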
A general note: Liver microsomes are vesicles of endoplasmic reticulum, rich in cytochrome P450 enzymes.

For data set [22], the system named is Canis familiaris. The experiment in a line: Toxicity in telemetered beagle dog assessed as emesis at 5 to 50 mg/kg administered via oral gavage measured within 4 hrs of dosing. The class given is organism-based, Canis lupus familiaris. Particulars: in vivo.
A short description of data set [23]: Ratio of Cmax in beagle dog at 10 mg/kg, po qd administered for 1 month to IC50 for in vitro inhibition of dog DGAT2. As to conditions: in vivo. Format: organism-based, Canis lupus familiaris. The essentials:
as §3

The nature of data set [24]: Half life in beagle dog at 5 mg/kg, po. Format: ADME, organism-based, Canis lupus familiaris. As to conditions: in vivo.
The target of data set [25] is T2, Diacylglycerol O-acyltransferase 1 (Homo sapiens, UniProt O75907).
T2 sequence (O75907 whole entry): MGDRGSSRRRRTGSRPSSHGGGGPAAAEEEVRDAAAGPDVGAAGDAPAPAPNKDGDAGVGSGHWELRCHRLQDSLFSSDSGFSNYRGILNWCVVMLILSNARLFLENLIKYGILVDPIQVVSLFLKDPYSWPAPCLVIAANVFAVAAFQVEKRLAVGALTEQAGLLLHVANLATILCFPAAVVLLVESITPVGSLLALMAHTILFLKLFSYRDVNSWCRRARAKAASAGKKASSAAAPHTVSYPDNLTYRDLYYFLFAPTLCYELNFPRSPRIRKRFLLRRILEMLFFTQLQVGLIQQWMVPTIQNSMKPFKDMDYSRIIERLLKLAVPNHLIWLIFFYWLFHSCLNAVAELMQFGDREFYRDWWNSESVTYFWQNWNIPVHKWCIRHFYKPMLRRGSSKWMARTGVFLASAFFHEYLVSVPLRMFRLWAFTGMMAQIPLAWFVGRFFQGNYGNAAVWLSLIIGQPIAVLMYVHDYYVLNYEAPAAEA
In words: Inhibition of DGAT1 (unknown origin).

Data set [26] can be described thus: Ratio of Cmax in telemetered beagle dog at 50 mg/kg administered via oral gavage measured over 24 hrs to IC50 for in vitro inhibition of dog DGAT2. As to conditions: in vivo. Format: organism-based, Canis lupus familiaris. The essentials: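 Telemetered Beagle dogs given single oral doses (5, 25 and 50 mg kg–1), with systolic and diastolic blood pressure and heart rate monitored after dosing. Cmax is related to the dog DGAT2 enzymatic IC50, which is the geometric mean of at least three replicates.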

Data set [27] deals with Canis familiaris. In words: Toxicity in telemetered beagle dog assessed as increase in diastolic pressure at 50 mg/kg administered via oral gavage measured during 4 hrs of post dosing. Format: organism-based, Canis lupus familiaris. As to conditions: in vivo.

In the case of `CS(=O)(=O)O.O=C([C@@H]1CCCN(c2ccc3nc(C4(n5cc(Cl)cn5)CC4)[nH]c3n2)C1)N1CCCC1`, the Activity result in the data set on Rattus norvegicus [1] is given as “Non-Toxic”; in the data set on Canis familiaris [2], “Toxic”; with Canis familiaris [3], 6 mmHg; with Canis familiaris [5] it was “Toxic”; in the data set on Rattus norvegicus [6], 92%; in the data set with Canis familiaris [7], “Non-Toxic”. The Activity entry with Canis familiaris [8] is given as “Non-Toxic”; with Canis familiaris [9] it was “Non-Toxic”; with Rattus norvegicus [10], “Toxic”; in the data set with Canis familiaris [11], “Toxic”. For the same molecule, the values for the fCmax with Canis familiaris [4], with Rattus norvegicus [12] and with Rattus norvegicus [14] were 15.3 µM, 13.9 µM and 2020 nM, respectively. Besides, the fAUC with Rattus norvegicus [13] worked out at 62500 ng·h/mL.
Consider `C[C@@H](c1nc2ccc(N3CCC[C@@H](C(=O)N4CCCC4)C3)nc2[nH]1)n1cc(Cl)cn1`, for which the IC50 (as a rule, the concentration needed to halve the response being measured) in data set [15] was 20 nM; in data set [25], more than 50000 nM. Further, the Ratio in [16] worked out at 11; in data set [21] it was 0.39; in data set [23], 31; in data set [26], 110. The Papp (as a rule, the rate of passage across a membrane or cell layer, normalised by area and donor concentration) in data set [17] amounted to 13.1 ×10⁻⁶ cm/s. Moreover, the Activity in the data set with Canis familiaris [18] is 4 to 6 mmHg; with Canis familiaris [22], “Toxic”; in the data set with Canis familiaris [27], 6 mmHg. For the same molecule, in [19], the “CLH(app)” value is 8.4 µL/min. Besides, the fraction unbound (commonly free concentration divided by total concentration) in data set [20] was 0.14. In addition, the half-life (commonly how long it takes for the measured level to halve) in data set [24] is 3 h.
